Drawing on ChEMBL document CHEMBL4257549, “Design, synthesis and biological evaluation of benzimidazole-rhodanine conjugates as potent topoisomerase II inhibitors” (Medchemcomm, 2018), this text covers inhibition and IC50 for 19 compounds.

The source made the active and inactive calls. No cut-off for these calls is given here.

Assay [1] concerns the target T1, DNA topoisomerase 1 (Homo sapiens) (UniProt P11387).
T1 sequence (whole entry): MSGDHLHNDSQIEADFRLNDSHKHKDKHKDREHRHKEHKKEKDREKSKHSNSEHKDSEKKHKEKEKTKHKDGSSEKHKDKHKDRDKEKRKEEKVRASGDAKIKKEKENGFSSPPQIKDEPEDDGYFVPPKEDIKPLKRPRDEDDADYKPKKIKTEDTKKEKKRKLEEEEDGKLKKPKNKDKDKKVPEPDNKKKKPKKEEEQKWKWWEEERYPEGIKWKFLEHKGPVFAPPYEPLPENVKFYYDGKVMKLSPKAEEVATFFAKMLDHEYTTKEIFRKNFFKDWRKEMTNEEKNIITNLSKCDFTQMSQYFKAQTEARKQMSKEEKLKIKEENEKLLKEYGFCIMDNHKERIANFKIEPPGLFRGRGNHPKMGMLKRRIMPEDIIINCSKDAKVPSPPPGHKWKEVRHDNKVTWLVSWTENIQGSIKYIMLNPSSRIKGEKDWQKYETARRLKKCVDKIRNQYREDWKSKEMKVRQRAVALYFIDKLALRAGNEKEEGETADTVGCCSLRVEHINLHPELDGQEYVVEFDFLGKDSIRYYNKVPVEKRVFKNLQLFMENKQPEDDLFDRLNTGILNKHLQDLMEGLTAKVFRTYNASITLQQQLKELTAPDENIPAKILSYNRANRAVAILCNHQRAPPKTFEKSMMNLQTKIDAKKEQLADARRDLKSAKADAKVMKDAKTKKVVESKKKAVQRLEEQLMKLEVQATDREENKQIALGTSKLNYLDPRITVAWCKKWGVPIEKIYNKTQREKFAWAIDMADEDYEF
Briefly: Inhibition of topoisomerase 1 (unknown origin)-mediated pBR322 DNA relaxation at 50 uM after 30 mins by agarose gel electrophoresis. The essentials:
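Topo I relaxation of pBR322 with compound at 30 min, 37 °C, camptothecin positive control. Stopped with SDS/bromophenol blue/glycerol dye, run on 1% agarose in TAE for 1.5 h, Ged Red stained, UV visualized.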

In another assay the test system is MDA-MB-231. Briefly: Cytotoxicity against human MDA-MB-231 cells after 48 hrs by MTT assay. The assay is classed as functional, cell-based. The following applies: MDA-MB-231, 48 h. In short, it runs like this: (§1)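 Cells seeded at 5000 per well, left overnight, then exposed to compound at 0–50 μM for 48 h. MTT (20 μL of 2.5 mg mL−1) added for a further 4 h at 37 °C, formazan dissolved in DMSO, absorbance read at 570 nm. Quadruplicate wells, N > 2 determinations, mean IC50 taken as the concentration reducing cell number to 50%.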
In general terms: Tetrazolium assays rely on reduction of a dye to a coloured formazan, in cell work by metabolically active cells.

For assay [2], the species on record is Homo sapiens. Nature of the assay: Inhibition of human topoisomerase 2-mediated pBR322 DNA relaxation at 20 uM after 30 mins by agarose gel electrophoresis.
A further assay concerns HeLa. Briefly: Cytotoxicity against human HeLa cells after 48 hrs by MTT assay. The assay is classed as functional, cell-based. The essentials: as §1
Another assay concerns A549. Briefly: Cytotoxicity against human A549 cells after 48 hrs by MTT assay. The format is functional, cell-based. To be noted: A549, 48 h. In short, it runs like this:
as §1

In another assay the test system is HL-60. Briefly: Cytotoxicity against human HL60 cells after 48 hrs by MTT assay. The following applies: HL-60, 48 h. The format is functional, cell-based. The essentials:
as §1

The test system of a further assay is Raji. Briefly: Cytotoxicity against human Raji cells after 48 hrs by MTT assay. The format is functional, cell-based. The essentials:
as §1

For another assay, the system named is PC-3. Nature of the assay: Cytotoxicity against human PC3 cells after 48 hrs by MTT assay. The following applies: PC-3, 48 h. The assay is classed as functional, cell-based. The essentials: as §1
Assay [3] is filed under the species Homo sapiens. Briefly: Inhibition of human topoisomerase 2-mediated pBR322 DNA relaxation at 50 uM after 30 mins by agarose gel electrophoresis. The essentials:
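Relaxation of 200 ng supercoiled pBR322 by 1 U Topo II (TopoGEN) in 20 μL buffer: 50 mM Tris-HCl pH 8.0, 150 mM NaCl, 10 mM MgCl2, 2 mM ATP, 0.5 mM DTT, 30 μg/mL BSA. Incubated 30 min at 37 °C, stopped with sarcosyl/glycerol dye. Products run on 1% agarose in TAE (1.5 h, 75 V), Ged Red stained, UV imaged; etoposide positive control.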

In general, IC50 refers to the midpoint of a concentration-inhibition curve. Low values mean higher potency, high ones lower potency. On to `O=C(O)CN1C(=O)/C(=C/c2nc3ccccc3n2Cc2ccc(Br)cc2)SC1=S`, for which, in assay [1], the inhibition entry was “inactive”. Also, the IC50 was determined as 8.72 µM in the assay with MDA-MB-231; 12.9 µM in the assay with HeLa; 9.12 µM in the assay with A549; 0.87 µM with HL-60; 1.19 µM with Raji; 8.49 µM with PC-3. Further, the inhibition result in the assay listed under Homo sapiens [2] was “Active”.

Take `O=C(O)CN1C(=O)/C(=C/c2nc3ccccc3n2Cc2ccc(Cl)cc2)SC1=S`: in assay [1], the inhibition entry is “inactive”. For the same compound, the IC50 amounted to 5.58 µM in the assay on MDA-MB-231; 8.72 µM in the assay with HeLa; 17.5 µM in the assay with A549; 2.65 µM with HL-60; 11.4 µM with Raji; 9.67 µM with PC-3. Also, the inhibition result in the assay filed under Homo sapiens [2] was “Active”.

As to `Cc1ccc(C(=O)Cn2c(/C=C3\SC(=S)N(CC(=O)O)C3=O)nc3ccccc32)cc1`, the inhibition result in assay [1] is “inactive”. The IC50 in the assay with MDA-MB-231 came out at 16.9 µM; in the assay with HeLa it was 27.4 µM; with A549, 9.46 µM; in the assay with HL-60, 15.9 µM; in the assay on Raji, 12.3 µM; in the assay with PC-3, 8.75 µM. The inhibition entry in the assay filed under Homo sapiens [2] was “Active”.

Take `O=C(O)CN1C(=O)/C(=C/c2nc3ccccc3n2Cc2ccc(F)cc2)SC1=S`: the inhibition result in [1] was “inactive”. The IC50 is 2.62 µM in the assay with MDA-MB-231; 13.9 µM in the assay on HeLa; 3.57 µM in the assay with A549; 1.42 µM with HL-60; 1.77 µM in the assay on Raji; 4.86 µM with PC-3. Moreover, in the assay filed under Homo sapiens [2], the inhibition result is “Active”.

For the compound `O=C(O)CN1C(=O)/C(=C/c2nc3ccccc3n2Cc2ccc([N+](=O)[O-])cc2)SC1=S`, the inhibition result (in assay [1]; in the assay filed under Homo sapiens [2]) was “inactive” in each case. The IC50 amounted to 7.76 µM in the assay on MDA-MB-231; 18.6 µM in the assay on HeLa; 11.4 µM in the assay with A549; 5.32 µM in the assay on HL-60; 2.51 µM with Raji; 8.27 µM with PC-3.

Regarding `O=C1NC(=S)S/C1=C\c1nc2ccccc2n1Cc1ccccc1F`, in assay [1], the inhibition entry was “inactive”. In addition, the IC50 in the assay on MDA-MB-231 is 21.3 µM; in the assay with HeLa, 36.1 µM; with A549, more than 50 µM; with HL-60, 8.42 µM; with Raji it was 25.5 µM; with PC-3, more than 50 µM. For the same compound, in the assay listed under Homo sapiens [2], the inhibition result was “Active”.

On to `CCn1c(/C=C2\SC(=S)N(CC(=O)O)C2=O)nc2ccccc21`, for which the inhibition result (in assay [1]; in the assay listed under Homo sapiens [2]) was “inactive” each time. The IC50 in the assay on MDA-MB-231 amounted to 1.88 µM; in the assay with HeLa, 3.52 µM; in the assay on A549, 9.44 µM; in the assay on HL-60 it was 2.12 µM; with Raji, 5.56 µM; in the assay with PC-3, 3.25 µM. Also, the inhibition result in the assay listed under Homo sapiens [3] is “Active”.

With `N#Cc1ccc(Cn2c(/C=C3\SC(=S)N(CC(=O)O)C3=O)nc3ccccc32)cc1`, the inhibition result (in assay [1]; in the assay listed under Homo sapiens [2]) was “inactive” throughout. Also, the IC50 with MDA-MB-231 was found to be 11.2 µM; with HeLa, 16.3 µM; in the assay with A549, 26.6 µM; with HL-60 it was 7.64 µM; with Raji, 9.78 µM; with PC-3, 14.4 µM.

For `O=C(O)CN1C(=O)/C(=C/c2nc3ccccc3n2Cc2ccc(F)cc2F)SC1=S`, the inhibition entry (in assay [1]; in the assay listed under Homo sapiens [2]) was “inactive” in each case. Moreover, the IC50 in the assay with MDA-MB-231 came to 11.5 µM; in the assay on HeLa it was 26.1 µM; with A549 it was 12.8 µM; in the assay on HL-60 it was 6.52 µM; in the assay on Raji, 8.96 µM; in the assay on PC-3 it was 21.7 µM. Also, the inhibition result in the assay listed under Homo sapiens [3] is “Active”.

As to `Cc1ccc(Cn2c(/C=C3\SC(=S)N(CCC(=O)O)C3=O)nc3ccccc32)cc1`, the inhibition result (in assay [1]; in the assay listed under Homo sapiens [2]) was “inactive” each time. Besides, the IC50 came out at 3.79 µM with MDA-MB-231; 11.2 µM in the assay on HeLa; 8.74 µM in the assay with A549; 4.14 µM in the assay with HL-60; 6.68 µM in the assay on Raji; 9.31 µM in the assay with PC-3.

`O=C(O)CN1C(=O)/C(=C/c2nc3ccccc3n2Cc2cccc(F)c2)SC1=S`: the inhibition entry (in assay [1]; in the assay filed under Homo sapiens [2]) was “inactive” each time. Moreover, the IC50 in the assay with MDA-MB-231 was 22.5 µM; with HeLa, more than 50 µM; with A549 it was 23.2 µM; with HL-60, 7.21 µM; in the assay on Raji, 13.3 µM; in the assay on PC-3, 35.7 µM.

On to `O=C(O)CN1C(=O)/C(=C/c2nc3ccccc3n2Cc2ccccc2)SC1=S`, for which, in assay [1], the inhibition result is “inactive”. In addition, the IC50 with MDA-MB-231 came to 1.82 µM; in the assay with HeLa, 22.7 µM; in the assay on A549 it was 8.76 µM; in the assay on HL-60 it was 0.96 µM; in the assay on Raji, 3.86 µM; in the assay on PC-3, 10.8 µM. Moreover, the inhibition result in the assay listed under Homo sapiens [2] and in the assay listed under Homo sapiens [3] was “Active” in each case.

Regarding `O=C(O)CN1C(=O)/C(=C/c2nc3ccccc3n2Cc2ccc(C(F)(F)F)cc2)SC1=S`, the inhibition entry in [1] is “inactive”. Also, the IC50 in the assay on MDA-MB-231 was 12.5 µM; in the assay on HeLa, 21.4 µM; in the assay on A549, 25.3 µM; with HL-60, 3.56 µM; with Raji it was 18.8 µM; in the assay on PC-3, 22.9 µM. Further, the inhibition result in the assay filed under Homo sapiens [2] is “Active”.

Take `COc1ccc2c(c1)nc(/C=C1\SC(=S)N(CC(=O)O)C1=O)n2Cc1ccccc1F`: the inhibition result (in assay [1]; in the assay filed under Homo sapiens [2]) was “inactive” in each case. Further, the IC50 with MDA-MB-231 came out at 16.9 µM; with HeLa, 22.5 µM; with A549, 18.4 µM; in the assay with HL-60, 3.41 µM; in the assay with Raji, 11.5 µM; in the assay with PC-3, 24.7 µM. Besides, the inhibition entry in the assay listed under Homo sapiens [3] was “Active”.

Consider `COc1ccc2nc(/C=C3\SC(=S)N(CC(=O)O)C3=O)n(Cc3ccc(C)cc3)c2c1`, for which the inhibition result in assay [1] is “inactive”. Further, the IC50 in the assay on MDA-MB-231 is 3.77 µM; in the assay with HeLa, 6.44 µM; in the assay on A549, 23.6 µM; with HL-60, 1.92 µM; with Raji, 10.8 µM; in the assay with PC-3 it was 16.2 µM. The inhibition result in the assay listed under Homo sapiens [2] and in the assay filed under Homo sapiens [3] was “Active” in each case.

`Cc1ccc(Cn2c(/C=C3\SC(=S)NC3=O)nc3ccccc32)cc1`: in assay [1], the inhibition entry is “inactive”. For the same compound, the IC50 in the assay with MDA-MB-231 was 6.42 µM; in the assay on HeLa, 25.2 µM; in the assay on A549 it was 5.31 µM; in the assay on HL-60, 2.66 µM; in the assay on Raji it was 4.48 µM; in the assay on PC-3, 9.78 µM. In addition, the inhibition result in the assay listed under Homo sapiens [2] was “Active”.

Turning to `O=C(O)CCN1C(=O)/C(=C/c2nc3ccccc3n2Cc2ccccc2F)SC1=S`, the inhibition entry (in [1]; in the assay filed under Homo sapiens [2]) was “inactive” throughout. Also, the half-inhibitory concentration (IC50) in the assay on MDA-MB-231 turned out to be 9.53 µM; with HeLa, 26.5 µM; with A549, 18.7 µM; in the assay with HL-60, 5.72 µM; in the assay with Raji it was 11.3 µM; with PC-3, 28.6 µM.

Turning to `CC[C@@]1(O)C(=O)OCc2c1cc1n(c2=O)Cc2cc3ccccc3nc2-1` [CAMPTOTHECIN], the IC50 was 16.4 µM with MDA-MB-231; more than 50 µM in the assay on HeLa; 2.21 µM in the assay on A549; 0.42 µM in the assay with HL-60; 3.27 µM with Raji; 18.2 µM in the assay with PC-3.

For `COc1ccc(C(=O)Cn2c(/C=C3\SC(=S)N(CC(=O)O)C3=O)nc3ccccc32)cc1`, the inhibition entry (in [1]; in the assay listed under Homo sapiens [2]) was “inactive” throughout. Further, the 50% inhibitory concentration (IC50) with MDA-MB-231 was 12.9 µM; with HeLa, 26.7 µM; with A549 it was 5.15 µM; in the assay with HL-60 it was 5.44 µM; in the assay with Raji it was 6.32 µM; with PC-3, 8.75 µM.
